Legend:
Format in all cases: functional
CCRF-CEM = test: Growth inhibition of human CCRF-CEM cells at 10 uM incubated for 48 hrs by sulforhodamine B assay relative to control; settings: read-out: GI
How it was run: (§1)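 Single-dose screen at 10 μM final: cells in RPMI 1640, 5% FBS, 2 mM L-glutamine, plated 5,000–40,000/well, preincubated 24 h at 37°C, 5% CO2; drug 48 h; adherent cells fixed with 10% TCA, suspension cells with 16% TCA; SRB stain, absorbance 515 nm; percentage growth versus untreated control, with time-zero plates.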

SR = test: Growth inhibition of human SR cells at 10 uM incubated for 48 hrs by sulforhodamine B assay relative to control; settings: read-out: GI
How it was run: (§2)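 NCI single-dose screen: cells grown in RPMI 1640 with 5% FBS and 2 mM L-glutamine, plated at 5,000–40,000 cells/well and preincubated 24 h at 37 °C, 5% CO2. Compounds taken from DMSO stock and tested at final 10 µM for 48 h. Cells fixed with TCA, stained with 0.4% SRB, absorbance read at 515 nm. Percentage growth calculated against untreated controls; controls held DMSO at the same dilution.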

A549 = test: Growth inhibition of human A549/ATCC cells at 10 uM incubated for 48 hrs by sulforhodamine B assay relative to control; settings: A549, 48 h, read-out: GI; how it was run: as §1
HOP-62 = test: Growth inhibition of human HOP62 cells at 10 uM incubated for 48 hrs by sulforhodamine B assay relative to control; settings: HOP-62, 48 h, read-out: GI; how it was run: as §1
NCI-H226 = test: Growth inhibition of human NCI-H226 cells at 10 uM incubated for 48 hrs by sulforhodamine B assay relative to control; settings: NCI-H226, 48 h, read-out: GI; how it was run: as §1
COLO 205 = test: Growth inhibition of human COLO205 cells at 10 uM incubated for 48 hrs by sulforhodamine B assay relative to control; settings: COLO 205, 48 h, read-out: GI; how it was run: as §1
HCT-116 = test: Growth inhibition of human HCT116 cells at 10 uM incubated for 48 hrs by sulforhodamine B assay relative to control; settings: HCT-116, 48 h, read-out: GI; how it was run: as §1
HT-29 = test: Growth inhibition of human HT-29 cells at 10 uM incubated for 48 hrs by sulforhodamine B assay relative to control; settings: HT-29, 48 h, read-out: GI; how it was run: as §1
SW-620 = test: Growth inhibition of human SW620 cells at 10 uM incubated for 48 hrs by sulforhodamine B assay relative to control; settings: SW-620, 48 h, read-out: GI; how it was run: as §2
SF-295 = test: Growth inhibition of human SF295 cells at 10 uM incubated for 48 hrs by sulforhodamine B assay relative to control; settings: SF-295, 48 h, read-out: GI; how it was run: as §2
SNB-19 = test: Growth inhibition of human SNB19 cells at 10 uM incubated for 48 hrs by sulforhodamine B assay relative to control; settings: SNB-19, 48 h, read-out: GI; how it was run: as §2
U-251 = test: Growth inhibition of human U251 cells at 10 uM incubated for 48 hrs by sulforhodamine B assay relative to control; settings: U-251, 48 h, read-out: GI; how it was run: as §2
Malme-3M = test: Growth inhibition of human MALME-3M cells at 10 uM incubated for 48 hrs by sulforhodamine B assay relative to control; settings: read-out: GI; how it was run: as §1
MDA-MB-435 = test: Growth inhibition of human MDA-MB-435 cells at 10 uM incubated for 48 hrs by sulforhodamine B assay relative to control; settings: MDA-MB-435, 48 h, read-out: GI; how it was run: as §1
SK-MEL-2 = test: Growth inhibition of human SK-MEL-2 cells at 10 uM incubated for 48 hrs by sulforhodamine B assay relative to control; settings: SK-MEL-2, 48 h, read-out: GI; how it was run: as §2
UACC-257 = test: Growth inhibition of human UACC257 cells at 10 uM incubated for 48 hrs by sulforhodamine B assay relative to control; settings: UACC-257, 48 h, read-out: GI; how it was run: as §2
UACC-62 = test: Growth inhibition of human UACC62 cells at 10 uM incubated for 48 hrs by sulforhodamine B assay relative to control; settings: UACC-62, 48 h, read-out: GI; how it was run: as §2
IGROV-1 = test: Growth inhibition of human IGROV1 cells at 10 uM incubated for 48 hrs by sulforhodamine B assay relative to control; settings: IGROV-1, 48 h, read-out: GI; how it was run: as §1
OVCAR-8 = test: Growth inhibition of human OVCAR8 cells at 10 uM incubated for 48 hrs by sulforhodamine B assay relative to control; settings: OVCAR-8, 48 h, read-out: GI; how it was run: as §1
786-0 = test: Growth inhibition of human 786-0 cells at 10 uM incubated for 48 hrs by sulforhodamine B assay relative to control; settings: 786-0, 48 h, read-out: GI; how it was run: as §1
A498 = test: Growth inhibition of human A498 cells at 10 uM incubated for 48 hrs by sulforhodamine B assay relative to control; settings: A498, 48 h, read-out: GI; how it was run: as §1
SN12C = test: Growth inhibition of human SN12C cells at 10 uM incubated for 48 hrs by sulforhodamine B assay relative to control; settings: read-out: GI; how it was run: as §2
PC-3 = test: Growth inhibition of human PC3 cells at 10 uM incubated for 48 hrs by sulforhodamine B assay relative to control; settings: PC-3, 48 h, read-out: GI; how it was run: as §1
MCF7 = test: Growth inhibition of human MCF7 cells at 10 uM incubated for 48 hrs by sulforhodamine B assay relative to control; settings: MCF7, 48 h, read-out: GI; how it was run: as §1
MDA-MB-231 = test: Growth inhibition of human MDA-MB-231 cells at 10 uM incubated for 48 hrs by sulforhodamine B assay relative to control; settings: MDA-MB-231, 48 h, read-out: GI; how it was run: as §1
Hs-578T = test: Growth inhibition of human Hs 578T cells at 10 uM incubated for 48 hrs by sulforhodamine B assay relative to control; settings: read-out: GI; how it was run: as §1
BT-549 = test: Growth inhibition of human BT549 cells at 10 uM incubated for 48 hrs by sulforhodamine B assay relative to control; settings: BT-549, 48 h, read-out: GI; how it was run: as §1
T47D = test: Growth inhibition of human T47D cells at 10 uM incubated for 48 hrs by sulforhodamine B assay relative to control; settings: read-out: GI; how it was run: as §2
MDA-MB-468 = test: Growth inhibition of human MDA-MB-468 cells at 10 uM incubated for 48 hrs by sulforhodamine B assay relative to control; settings: MDA-MB-468, 48 h, read-out: GI; how it was run: as §1
SK-MEL-28 = test: Growth inhibition of human SK-MEL-28 cells at 10 uM incubated for 48 hrs by sulforhodamine B assay relative to control; settings: SK-MEL-28, 48 h, read-out: GI; how it was run: as §2

Structure (SMILES) | inhibition of growth at 10 µM (CCRF-CEM) | inhibition of growth at 10 µM (SR) | inhibition of growth at 10 µM (A549) | inhibition of growth at 10 µM (HOP-62) | inhibition of growth at 10 µM (NCI-H226) | inhibition of growth at 10 µM (HCT-116) | inhibition of growth at 10 µM (HT-29) | inhibition of growth at 10 µM (SW-620) | inhibition of growth at 10 µM (SF-295) | inhibition of growth at 10 µM (SNB-19) | inhibition of growth at 10 µM (U-251) | inhibition of growth at 10 µM (Malme-3M) | inhibition of growth at 10 µM (MDA-MB-435) | inhibition of growth at 10 µM (SK-MEL-2) | inhibition of growth at 10 µM (UACC-257) | inhibition of growth at 10 µM (UACC-62) | inhibition of growth at 10 µM (IGROV-1) | inhibition of growth at 10 µM (OVCAR-8) | inhibition of growth at 10 µM (786-0) | inhibition of growth at 10 µM (A498) | also measured
CC(=O)C1=C(C)NC(SCc2nnc(-c3ccc(C)cc3)o2)=NC1c1ccc(F)cc1 (stereo not drawn) | 11.9% | 19.1% | < 10% | < 10% | 10.4% | < 10% | < 10% | < 10% | < 10% | < 10% | < 10% | < 10% | < 10% | < 10% | < 10% | 15.4% | 11% | < 10% | 15.4% | < 10% | inhibition of growth at 10 µM (COLO 205): < 10%; inhibition of growth at 10 µM (SN12C): < 10%; inhibition of growth at 10 µM (PC-3): 14.7%; inhibition of growth at 10 µM (MCF7): < 10%; inhibition of growth at 10 µM (MDA-MB-231): < 10%; inhibition of growth at 10 µM (Hs-578T): < 10%; inhibition of growth at 10 µM (BT-549): 13.9%; inhibition of growth at 10 µM (T47D): 25.6%; inhibition of growth at 10 µM (MDA-MB-468): < 10%
CCOC(=O)C1=C(C)NC(SCc2nnc(-c3ccc(Cl)cc3)o2)=NC1c1ccc(Cl)cc1Cl (stereo not drawn) | 72.8% | 62.1% | 46.5% | 17.5% | 21% | 71.2% | 46.9% | 33.8% | 52.8% | 27.1% | 34.7% | 27.2% | 31% | 40% | 31.9% | 48.4% | 56.1% | 45.8% | 34.8% | 22.3% | inhibition of growth at 10 µM (SK-MEL-28): < 10%; inhibition of growth at 10 µM (SN12C): 34.6%; inhibition of growth at 10 µM (PC-3): 54.9%; inhibition of growth at 10 µM (MCF7): 68%; inhibition of growth at 10 µM (MDA-MB-231): 58.3%; inhibition of growth at 10 µM (Hs-578T): 32.9%; inhibition of growth at 10 µM (BT-549): 10.3%; inhibition of growth at 10 µM (T47D): 52.6%; inhibition of growth at 10 µM (MDA-MB-468): 11.6%
CC(=O)C1=C(C)NC(SCc2nnc(-c3ccc(Cl)cc3)o2)=NC1c1ccc(F)cc1 (stereo not drawn) | < 10% | 19.1% | < 10% | < 10% | 11.6% | 13.1% | < 10% | < 10% | < 10% | < 10% | < 10% | < 10% | < 10% | < 10% | < 10% | 22.6% | 15.4% | < 10% | 16.4% | < 10% | inhibition of growth at 10 µM (COLO 205): < 10%; inhibition of growth at 10 µM (SK-MEL-28): < 10%; inhibition of growth at 10 µM (SN12C): < 10%; inhibition of growth at 10 µM (PC-3): 18.5%; inhibition of growth at 10 µM (MCF7): 10.6%; inhibition of growth at 10 µM (MDA-MB-231): 17%; inhibition of growth at 10 µM (Hs-578T): < 10%; inhibition of growth at 10 µM (BT-549): < 10%; inhibition of growth at 10 µM (T47D): 24.1%; inhibition of growth at 10 µM (MDA-MB-468): 11.3%
CC(=O)C1=C(C)NC(SCc2nnc(-c3ccc(Cl)cc3)o2)=NC1c1ccc(Cl)cc1 (stereo not drawn) | 20.9% | 37.8% | 21.4% | 11.6% | 11.4% | 25.8% | < 10% | < 10% | < 10% | 16.6% | 14.8% | 11.6% | < 10% | < 10% | < 10% | 27.7% | 23.4% | 14.5% | 12.6% | < 10% | inhibition of growth at 10 µM (COLO 205): < 10%; inhibition of growth at 10 µM (SK-MEL-28): < 10%; inhibition of growth at 10 µM (SN12C): 13%; inhibition of growth at 10 µM (PC-3): 31.1%; inhibition of growth at 10 µM (MCF7): 16.4%; inhibition of growth at 10 µM (MDA-MB-231): 27%; inhibition of growth at 10 µM (Hs-578T): < 10%; inhibition of growth at 10 µM (BT-549): 15.1%; inhibition of growth at 10 µM (T47D): 39.5%; inhibition of growth at 10 µM (MDA-MB-468): 10.8%

Source: ChEMBL document CHEMBL4190234, “Design, synthesis and anticancer activity of new monastrol analogues bearing 1,3,4-oxadiazole moiety” (Eur J Med Chem, 2017)
